In article PMC2718708 (Bioorganic & medicinal chemistry, 2008):
Entries after “also recorded” stand apart in the source; their conditions may differ. Where a SMILES comes first, the peptide text is derived from it. [ ]: non-standard residue; d: D form. Nle = CCCC[C@H](N)C(=O)O

How the values were obtained:
p53 in U2OS cells = assay type: cell-based, human; settings: U2OS co-transfected with p53 and Hdm2; 8 h; 50 µM ALLN or 3–15 µM 5
[1] = test system: p53 and Hdm2 in RPE cells; test: Cellular p53 and Hdm2 levels in RPE cells by immunoblotting; settings: for effect on cellular p53 and Hdm2 levels: 1–10 µM, immunoblotting; for effect on cellular p53 and Hdm2 levels / concentration exhibiting greatest increase in p53 and Hdm2: 8 h; for concentration exhibiting greatest increase in p53 and Hdm2: similar to 50 µM ALLN
Hdm2 [2] = biological target: T1, Hdm2 (Homo sapiens, UniProt Q00987); test: Hdm2 electrochemiluminescence assay; assay type: biochemical; settings: for activity in Hdm2 assay: isolated from Hdm2-inhibitory fractions
[3] = Stability of the compound observed while conducting experiments; assay type: physicochemical
[4] = test system: Hdm2 in p53^−/−mdm2^−/− mouse embryo fibroblasts; assay type: cell-based; settings: 10 µM, 8 h; Hdm2 under p53-independent CMV promoter
A9 cells = test: Cell death by trypan blue exclusion, p53-deficient MEFs; assay type: cell-based, mouse; settings: 5–20 µM, 20 h
RPE cells = test: Cell death by trypan blue exclusion, parental RPE cells; assay type: cell-based, human; settings: 3–25 µM, 17 h
RPE-E1A cells = test: Cell death by trypan blue exclusion, RPE-E1A cells; assay type: cell-based, human; settings: 3–25 µM, 17 h
[5] = test system: p53 in HCT116 colon carcinoma cells; test: ALLN-induced ubiquitylated p53 in HCT116 cells expressing wild-type p53; assay type: cell-based, human; settings: treatment with both 5 and ALLN; data not shown
C8 cells [6] = test: Cell death by trypan blue exclusion, wild-type p53 MEFs; assay type: cell-based, mouse; settings: 5–20 µM, 20 h
[7] = test system: U2OS-pG13 cells (p53-responsive luciferase reporter); test: p53-responsive luciferase reporter assay in U2OS-pG13 cells; assay type: cell-based, human; settings: 1–10 µM, 22 h
Method in brief: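 U2OS-pG13 cells carry endogenous wild-type p53 and a stably expressed p53-responsive luciferase reporter (pG13). They were incubated for 22 h with test compound at 1–10 µM, with adriamycin at 1 µg/ml as reference. Cells were lysed in reporter lysis buffer and spun at 14,000 g for 20 min. Supernatant luciferase was read as RLU. Values are mean and standard deviation of three independent experiments.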

[8] = test system: HCT116-p53^+ and HCT116-p53^− cells; test: Killing of HCT116-p53+ compared to HCT116-p53- cells; assay type: cell-based, human; settings: HCT116-p53+ vs HCT116-p53−; data not shown
C8 cells [9] = test: PARP cleavage by immunoblotting, C8 cells; assay type: cell-based, mouse; settings: 5–20 µM, 14 h
Hdm2 [10] = biological target: T1, Hdm2; settings: cited from earlier work

T1 sequence (Q00987 whole entry): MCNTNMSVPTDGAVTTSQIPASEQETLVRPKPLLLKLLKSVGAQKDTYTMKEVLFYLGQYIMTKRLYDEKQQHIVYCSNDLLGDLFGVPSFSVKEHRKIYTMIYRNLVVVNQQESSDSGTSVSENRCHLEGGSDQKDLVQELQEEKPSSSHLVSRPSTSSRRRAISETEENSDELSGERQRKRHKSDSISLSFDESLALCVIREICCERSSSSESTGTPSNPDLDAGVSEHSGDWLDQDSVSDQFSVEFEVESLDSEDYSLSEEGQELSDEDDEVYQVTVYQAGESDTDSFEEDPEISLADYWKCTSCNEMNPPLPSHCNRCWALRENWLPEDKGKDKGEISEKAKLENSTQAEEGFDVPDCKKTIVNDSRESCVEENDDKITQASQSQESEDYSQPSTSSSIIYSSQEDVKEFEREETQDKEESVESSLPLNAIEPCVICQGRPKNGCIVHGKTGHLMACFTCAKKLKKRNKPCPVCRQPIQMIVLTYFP

Structure (SMILES): CCCC[C@@H](C=O)NC(=O)[C@H](CC(C)C)NC(=O)[C@H](CC(C)C)NC(C)=O [ALLN, N-acetyl-leucyl-leucyl-norleucinal, reference compound] (Ac-Leu-Leu-[Nle]-aldehyde)
- effect on p53 degradation / p53 level (p53 in U2OS cells): accumulation of p53
- ubiquitylated forms of p53 (p53 in U2OS cells): higher molecular weight forms of the protein indicative of ubiquitylation

Structure (SMILES): COc1cc(CCN(C)C)c2c(c1O)SSSSS2 [Compound 1, Isolissoclinotoxin B]
- effect on p53 levels ([1]; RPE cells, at 1 µM): did not increase p53 levels
- toxicity to RPE cells ([1]; at 10 µM): toxic

Structure (SMILES): COc1cc(CCN)c2c(c1OC)SSSSS2 [Compound 2, varacin]
- activity in Hdm2 assay (Hdm2 [2]): very little activity
- effect on cellular p53 and Hdm2 levels ([1]; RPE cells): no discernable cellular effects

Structure (SMILES): COc1c(C)c(CCN(C)C)c2c(c1OC)SSSSS2 [Compound 3, N,N-dimethyl-5-methylvaracin]
- activity in Hdm2 assay (Hdm2 [2]): very little activity
- effect on cellular p53 and Hdm2 levels ([1]; RPE cells): no discernable cellular effects

Structure (SMILES): CSC1=C(CCN)c2nc3ccccc3c3ccnc(c23)C1=O [Compound 4, Diplamine B]
- stability [3]: fairly unstable and degraded over time
- effect on cellular Hdm2 [4]: increased Hdm2; also recorded: stabilized Hdm2 in MEFs
- effect on cellular p53 and Hdm2 levels ([1]; RPE cells): increased p53 and Hdm2 in cells in a dose-dependent manner
- concentration exhibiting greatest increase in p53 and Hdm2 ([1]; RPE cells): 10 µM

Structure (SMILES): NCCc1c2c(c3nccc4c3c1Nc1ccccc1-4)OCS2 [Compound 5, Lissoclinidine B]
- cell death (A9 cells): relatively resistant
- cell death (RPE cells): no effect
- cell death (RPE-E1A cells): clear dose-dependent increase in cell death; also recorded: selectively kills transformed cells
- effect on ALLN-induced ubiquitylated p53 [5]: prevented the accumulation of ALLN-induced ubiquitylated p53
- cell death (C8 cells [6]): marked increase in cell death; also recorded: selectively kills cells expressing wild-type p53
- effect on cellular Hdm2 [4]: increased Hdm2; also recorded: stabilized Hdm2 in MEFs
- IC50 (Hdm2 [2]): 98.1 ± 6 µM
- effect on cellular p53 and Hdm2 levels ([1]; RPE cells): increased p53 and Hdm2 in cells in a dose-dependent manner
- concentration exhibiting greatest increase in p53 and Hdm2 ([1]; RPE cells): 10 µM
- luciferase activity (p53-dependent transactivation) [7]: dose-dependent increase in luciferase activity; also recorded: activates p53 transcription
- effect on p53 degradation / p53 level (p53 in U2OS cells): blocked p53 degradation in a dose-dependent manner; also recorded: inhibits Hdm2-mediated p53 degradation
- ubiquitylated forms of p53 (p53 in U2OS cells): absent
- p53-dependent killing [8]: p53-dependent killing
- PARP cleavage (apoptosis) (C8 cells [9]): cleavage of the poly (ADP-ribose) polymerase (PARP) was observed; also recorded: induces apoptosis in C8 cells

Structure (SMILES): c1ccc2c3ccn4cc5c(cc4c-3nc2c1)CCCC5 [sempervirine]
- inhibition of auto-ubiquitylation of Hdm2 (Hdm2 [10]): inhibits auto-ubiquitylation of Hdm2
